Here are results for 31 molecules from ChEMBL document CHEMBL2385004, “Development of flavonoid-based inverse agonists of the key signaling receptor US28 of human cytomegalovirus” (J Med Chem, 2013).

Assay [1] can be described thus: Activation of MAPK signaling pathway in mock-transfected HEK293T cells at 10 uM after 20 to 24 hrs by luciferase-based Elk1 reporter gene assay relative to control. The assay is classed as cell-based. Conditions: Homo sapiens, HEK-293T. The method, boiled down:
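HEK293T cells transiently transfected with 0.1 μg Elk1, 5 μg Luc and empty pcDNA3 (PathDetect trans Elk1 system). After 5 h, washed, seeded at 20,000 cells/well in DMEM, 1% FBS, 2 mM L-glutamine, 1% pen-strep, 1% DMSO. Compound at 10 μM; 37 °C, 5% CO2, 20−24 h. Bright-Glo luminescence; % effect = 100% × (treated/1% DMSO control luminescence) − 100%.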
On the technique in general: In a reporter assay the amount or activity of a reporter protein is the signal.

For the next assay, the system named is CHO. Put plainly: Cytotoxicity against CHO cells after 48 hrs by MTS assay. It counts as cell-based. Conditions: Cricetulus griseus. The essentials: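 CHO cells plated at 10000 cells/mL and incubated overnight. Drug from DMSO stock added, final DMSO <1%. Incubated 48 h at 37 °C, 5% CO2, then MTS reagent for 4 h more. Absorbance read at 490 nm. Run in triplicate; IC50 taken from a plot of relative A490 vs drug concentration.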
(In general: Tetrazolium dyes change colour on reduction, which living cells bring about.)

Assay [2] can be described thus: Inverse agonist activity at human cytomegalovirus US28 receptor transfected in HEK293T cells assessed as activation of MAPK signaling pathway at 10 uM after 20 to 24 hrs by luciferase-based Elk1 reporter gene assay relative to control. It counts as cell-based. Conditions: Human betaherpesvirus 5, HEK-293T. The essentials:
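HEK293T transiently transfected with 0.1 μg Elk1, 5 μg Luc and 5 μg US28 vector (PathDetect trans Elk1), reading US28-driven MAPK/Elk1 signaling. After 5 h, seeded 20,000 cells/well in DMEM, 1% FBS, 2 mM L-glutamine, 1% pen-strep, 1% DMSO with compound; 37 °C, 5% CO2, 20−24 h. Bright-Glo luciferase luminescence vs no-compound control. Triplicates, 3−5 experiments; curves normalized, pooled, fitted by nonlinear regression.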

Assay [3] can be described thus: Inverse agonist activity at human cytomegalovirus US28 receptor transfected in HEK293T cells assessed as activation of MAPK signaling pathway after 20 to 24 hrs by luciferase-based Elk1 reporter gene assay. The assay is classed as cell-based, Human betaherpesvirus 5, HEK-293T. The method, boiled down: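 HEK293T cells transiently co-transfected with Elk1 (0.1 μg), Luc (5 μg) and US28 vector (5 μg); 5 h later washed, seeded at 20,000 cells/well in DMEM, 1% FBS, 2 mM L-glutamine, 1% penicillin-streptomycin, 1% DMSO with compound; 37 °C, 5% CO2, 20–24 h; BrightGlo luminescence. 3–5 experiments in triplicate, pooled normalized sigmoid fits give EC50 and efficacy.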

Where [4] appears, read: Human betaherpesvirus 5, HEK-293T, read-out: EC50.
Setting [5] is: Human betaherpesvirus 5, HEK-293T, read-out: pEC50 (converted).

Calls of active or inactive are those of the source. The calls are words filed in the database; no cut-off is given here.

As usually defined, the IC50 is the point on the concentration scale where inhibition reaches its midpoint. A high value points to lower potency. Take `COc1ccc(I)cc1-c1oc2ccccc2c(=O)c1O`: the Activity in assay [1] is -23%. In the assay on CHO, this molecule came in with a half-maximal inhibitory concentration (IC50) of 17.9 µM. Besides, the outcome in assay [2] was inactive.
Take `COc1cc(OC)c(-c2oc3ccccc3c(=O)c2O)cc1Br`: the Activity in assay [1] was -17%. The same molecule showed an IC50 in the assay with CHO of 18.3 µM. In assay [2], the outcome was inactive.
Regarding `COc1ccc(C)cc1-c1oc2ccccc2c(=O)c1O`, in assay [1], the Activity came out at 0%. The molecule further had a 50% inhibitory concentration (IC50) with CHO of 54.6 µM. Further, the EC50 in assay [3] (setting [4]) and in assay [3] (setting [5]) was 1.78 µM throughout. The Efficacy in assay [2] was -38%.
Turning to `COc1ccc(Br)cc1-c1oc2ccccc2c(=O)c1O`, the Activity in assay [1] was -11%. The same molecule had an IC50 with CHO of 88.5 µM. In assay [2], the result was inactive.
On to `COc1ccc(Cl)cc1C1CC(=O)c2ccccc2O1` (stereo unspecified), for which, in assay [1], the Activity was -14%. Further, the result in assay [2] was inactive.
With `CCOc1ccc(Br)cc1-c1oc2ccccc2c(=O)c1O`, in assay [1], the Activity was -31%. For the same molecule, in the assay on CHO, the IC50 amounted to 13.5 µM. Moreover, the EC50 in assay [3] (setting [4]) is 0.8 µM; in assay [3] (setting [5]) it was 0.832 µM. The Efficacy in assay [2] is -41%.
Regarding `COc1ccccc1-c1cc(=O)c2ccccc2o1`, the Activity in assay [1] amounted to 3%. The molecule further registered an IC50 in the assay on CHO of 64.8 µM. Besides, the result in assay [2] was inactive.
Turning to `COc1ccccc1/C=C/C(=O)c1ccccc1O`, the Activity in assay [1] turned out to be 8%. Besides, in the assay on CHO, the midpoint of inhibition, the IC50, lay at 25.5 µM. Moreover, the EC50 is 1.4 µM in assay [3] (setting [4]) and 1.45 µM in assay [3] (setting [5]). In assay [2], the Efficacy is 67%.
For the molecule `COc1ccc(Br)cc1-c1oc2cccc(OC)c2c(=O)c1O`, in assay [1], the Activity is -1%. In the assay with CHO, this molecule gave an IC50 of 17.3 µM. The result in assay [2] was inactive.
In the case of `CCOc1ccc(Br)cc1/C=C/C(=O)c1ccccc1O`, in assay [1], the Activity is -3%. Besides, the IC50 with CHO stood at 7.2 µM. Besides, the EC50 in assay [3] (setting [4]) is 5 µM; in assay [3] (setting [5]) it was 5.01 µM. For the same molecule, the Efficacy in assay [2] was -88%.
In the case of `COc1ccc(Br)cc1/C=C/C(=O)c1ccccc1O`, in assay [1], the Activity is -29%. In the assay on CHO, this molecule registered an IC50 of 8.7 µM. The EC50 was 7.8 µM in assay [3] (setting [4]) and 7.76 µM in assay [3] (setting [5]). In assay [2], the Efficacy is -44%.
On to `CCOc1ccc(Cl)cc1-c1oc2ccccc2c(=O)c1O`, for which the Activity in assay [1] is -17%. Further, in the assay on CHO, the IC50 is > 100 µM. Moreover, the EC50 was 0.31 µM in assay [3] (setting [4]) and 0.309 µM in assay [3] (setting [5]). Also, the Efficacy in assay [2] was -41%.
With `COc1ccc(Br)cc1-c1cc(=O)c2ccccc2o1`, the Activity in assay [1] is -17%. The IC50 with CHO is > 100 µM. Besides, the EC50 in assay [3] (setting [4]) was 8.1 µM; in assay [3] (setting [5]), 8.13 µM. Further, the Efficacy in assay [2] was -55%.
On to `COc1ccccc1-c1oc2ccccc2c(=O)c1O`, for which the Activity in assay [1] is -1%. Besides, the IC50 in the assay on CHO was > 100 µM. Besides, the EC50 is 4.6 µM in assay [3] (setting [4]) and 4.57 µM in assay [3] (setting [5]). The Efficacy in assay [2] is -19%.
Take `COc1cc(Br)cc(-c2oc3ccccc3c(=O)c2O)c1OC`: the Activity in assay [1] was -28%. The IC50 in the assay on CHO was > 100 µM. Further, the result in assay [2] was inactive.
As to `COc1ccc(Br)cc1/C=C/C(=O)c1c(O)cccc1OC`, the Activity in assay [1] came to 290%. In the assay with CHO, this molecule came in with an IC50 of 6.1 µM. Further, the EC50 in assay [3] (setting [4]) is 6 µM; in assay [3] (setting [5]), 6.03 µM. For the same molecule, in assay [2], the Efficacy was -95%.
In the case of `COc1ccc(I)cc1/C=C/C(=O)c1ccccc1O`, in assay [1], the Activity is 100%. For the same molecule, the IC50 in the assay on CHO is 6.7 µM. Besides, the EC50 in assay [3] (setting [4]) and in assay [3] (setting [5]) was 5.5 µM each time. Further, in assay [2], the Efficacy was -94%.
As to `COc1cc(Br)cc(/C=C/C(=O)c2ccccc2O)c1OC`, in assay [1], the Activity is -42%. The IC50 with CHO is 7.2 µM. In addition, the EC50 was 6.7 µM in assay [3] (setting [4]) and 6.61 µM in assay [3] (setting [5]). The Efficacy in assay [2] was -52%.
Consider `COc1ccccc1/C=C/C(=O)c1c(O)cccc1OCc1ccccc1`, for which the EC50 entry in assay [3] (hek-293t) was “ND(toxic)”.
In the case of `COc1cc(OC)c(/C=C/C(=O)c2ccccc2O)cc1Br`, in assay [1], the Activity amounted to 5%. This molecule displayed an IC50 in the assay on CHO of 16.9 µM. In addition, the EC50 in assay [3] (setting [4]) and in assay [3] (setting [5]) was 4.9 µM in each case. The Efficacy in assay [2] is -55%.
In the case of `COc1ccccc1-c1cc(=O)c2c(O)cccc2o1`, in assay [1], the Activity was 2%. Also, the IC50 in the assay on CHO was > 100 µM. Further, in assay [2], the result was inactive.
Regarding `COc1ccc(Br)cc1-c1cc(=O)c2c(OCc3ccccc3)cccc2o1`, the Activity in assay [1] was -3%. This molecule displayed an IC50 with CHO of 96.6 µM. Further, the EC50 in assay [3] (setting [4]) is 3.5 µM; in assay [3] (setting [5]), 3.47 µM. The Efficacy in assay [2] is -89%.
For `COc1ccc(Br)cc1-c1cc(=O)c2c(O)cccc2o1`, the Activity in assay [1] was -16%. Besides, in the assay with CHO, the IC50 came to 75.2 µM. The outcome in assay [2] was inactive.
Regarding `COc1ccc(Cl)cc1/C=C/C(=O)c1ccccc1O`, the Activity in assay [1] was -30%. For the same molecule, half-maximal inhibition with CHO (IC50) was put at 8.4 µM. The EC50 was 7.8 µM in assay [3] (setting [4]) and 7.76 µM in assay [3] (setting [5]). In addition, the Efficacy in assay [2] was -58%.
Turning to `CCOc1ccc(Cl)cc1/C=C/C(=O)c1ccccc1O`, the Activity in assay [1] was 33%. For the same molecule, the IC50 in the assay on CHO came to 6.8 µM. For the same molecule, the EC50 was 6.4 µM in assay [3] (setting [4]) and 6.46 µM in assay [3] (setting [5]). For the same molecule, in assay [2], the Efficacy is -76%.
Regarding `COc1ccccc1-c1cc(=O)c2c(OCc3ccccc3)cccc2o1`, the Activity in assay [1] was -40%. In the assay on CHO, this molecule showed an IC50 of 17.5 µM. Besides, the figures for the EC50 in assay [3] (setting [4]) and in assay [3] (setting [5]) were 7.3 µM and 7.24 µM, respectively. In assay [2], the Efficacy is -49%.
As for `COc1ccc(Br)cc1/C=C/C(=O)c1ccc2ccccc2c1O`, in assay [1], the Activity came to 35%. In the assay with CHO, this molecule yielded an IC50 of 15.6 µM. The EC50 in assay [3] (setting [4]) was 2.9 µM; in assay [3] (setting [5]), 2.88 µM. The Efficacy in assay [2] was -92%.
For the molecule `COc1ccc(Cl)cc1-c1oc2ccccc2c(=O)c1O`, the Activity in assay [1] stood at 2%. In the assay on CHO, this molecule showed an IC50 of 25 µM. Besides, the EC50 in assay [3] (setting [4]) and in assay [3] (setting [5]) was 1.32 µM throughout. For the same molecule, the Efficacy in assay [2] was -42%.
In the assay on CHO, `COc1ccc(Br)cc1/C=C/C(=O)c1c(O)cccc1OCc1ccccc1` returned an IC50 of 8.1 µM. Moreover, the EC50 entry in assay [3] (hek-293t) is given as “ND(toxic)”.
In the case of `COc1ccc(C)cc1/C=C/C(=O)c1ccccc1O`, the Activity in assay [1] was -4%. This molecule gave an IC50 in the assay with CHO of 14.2 µM. In addition, the EC50 in assay [3] (setting [4]) came to 10 µM. The Efficacy in assay [2] was determined as 52%.
Regarding `COc1ccc(Br)cc1C1CC(=O)c2ccccc2O1` (stereo unspecified), the Activity in assay [1] is -5%. Half-maximal inhibition in the assay with CHO (IC50) was put at 67.9 µM. The result in assay [2] was inactive.
